Rows were chosen to be rich in hits. Some 1.5% of all compounds tested hit in one or more screens of this group.
CCR6 antagonist: CCR6 (human) receptor antagonism; CHO-K1 CCR6 PathHunter beta-arrestin, luminescence, CCL20-stimulated; inhibition, % at 20 µM; actives 0.49% (n = 340,000); AID 493098;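 active means compounds whose inhibition of the agonist-driven luminescence signal at 20 µM reaches about 50%, limit read from the data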;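 further: cells stimulated with CCL20 at 14 nM final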
APJ agonist: activates the human apelin receptor APJ | CHO-K1 APJ PathHunter beta-arrestin, luminescence; 0% DMSO wells, 100% apelin | activation, % at 20 µM | actives 0.11% (n = 330,000);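 active means activation more than six SD over the plate average, tested at 20 µM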
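Assay system – PathHunter CHO-K1 APJ (AGTRL-1) beta-arrestin reporter cells · Compound – one dose, 20 µM compound, 1% DMSO · Timing – compound 90 min 25 °C, reagent 1 h · Measured by – luminescence from split beta-galactosidase complementation, Galacton Star/Emerald II substrate · Measure – beta-arrestin recruitment to APJ as agonist activity, luminescent signal · Benchmarks – DMSO vs Apelin-13 10 nM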
APJ antagonist: blocks the human apelin receptor APJ; inhibition, % at 20 µM; actives 0.32% (n = 330,000); CHO-K1 APJ beta-arrestin complementation, luminescence; P35414;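 active means inhibition above about 40% at 20 µM, limit read from the data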;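 further: cells challenged with 10 nM apelin-13 agonist together with compound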
CXCR6 block: inhibitors of human CXCR6 receptor | O00574 | CHO-K1 PathHunter CXCR6 beta-arrestin, luminescence | inhibition, % at 20 µM | actives 0.36% (n = 360,000); in the data active means inhibition above about 34%, passing the limit was not always enough;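 further: antagonist mode with CXCL16 agonist at 10 nM final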
Target sequence (O00574 whole entry, looked up): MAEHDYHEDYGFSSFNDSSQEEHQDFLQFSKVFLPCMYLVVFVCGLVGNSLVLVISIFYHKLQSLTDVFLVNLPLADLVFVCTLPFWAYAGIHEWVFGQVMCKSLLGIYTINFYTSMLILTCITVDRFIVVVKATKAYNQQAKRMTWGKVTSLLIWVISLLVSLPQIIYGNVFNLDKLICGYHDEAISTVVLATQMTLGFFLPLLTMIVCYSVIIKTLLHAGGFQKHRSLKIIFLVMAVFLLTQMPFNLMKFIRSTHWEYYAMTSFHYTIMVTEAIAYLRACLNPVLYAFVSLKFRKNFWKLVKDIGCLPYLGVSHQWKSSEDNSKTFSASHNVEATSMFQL
EBI2 block: blocks human EBI2 receptor beta-arrestin signaling; P32249; EBI2 beta-arrestin recruitment, luminescence, 7a,25-OHC stimulated; inhibition, % at 5 µM; actives 0.81% (n = 360,000); in the data active means inhibition above about 38%;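 further: enzyme fragment complementation signal reports receptor beta-arrestin coupling in cells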
Target sequence (P32249 whole entry, looked up, the tested form may be a part): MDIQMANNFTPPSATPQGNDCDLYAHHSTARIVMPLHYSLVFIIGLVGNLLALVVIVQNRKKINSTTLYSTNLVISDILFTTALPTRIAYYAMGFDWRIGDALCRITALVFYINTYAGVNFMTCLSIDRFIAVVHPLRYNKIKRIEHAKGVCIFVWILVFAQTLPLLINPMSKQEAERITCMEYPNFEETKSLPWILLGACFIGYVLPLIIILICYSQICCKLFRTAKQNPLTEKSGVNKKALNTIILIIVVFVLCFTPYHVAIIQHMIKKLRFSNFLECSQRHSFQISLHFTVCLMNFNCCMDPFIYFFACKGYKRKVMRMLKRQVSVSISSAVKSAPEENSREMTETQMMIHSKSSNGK
EBI2 antag conf: EBI2 (human) antagonism, single concentration confirmation; inhibition, % at 5 µM; shares compounds with EBI2 block; actives 29% (n = 2,400); EBI2 beta-arrestin luminescence, 7a,25-OHC antagonism;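 active means inhibition of at least 50%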
EBI2 ag: activates EBI2, counter-screen for EBI2 antagonists | activation, % at 5 µM | shares compounds with EBI2 block | EBI2-expressing cells, agonist mode, luminescence, 60 min; 0% vehicle, 100% 7α,25-dihydroxycholesterol control | 2,400 tested, under 10 active | AID 652000;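 active means activation of at least 50%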
bGal counter: inhibits E. coli beta-galactosidase, counter-screen for EBI2 antagonists. inhibition, % at 5 µM. shares compounds with EBI2 block. AID 652176. purified beta-galactosidase, luminescent Galacton Star, 15 min. actives 1% (n = 2,400);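 active means replicate-average signal at least 3 plate SD below neutral wells, shown as high inhibition, flagging enzyme-inhibiting false positives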;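 further: higher means stronger loss of beta-gal luminescence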
Each line names hits and unclear results; the compound was inactive in the other large screens (follow-up assays come after a bar, where shown).

CNC(=O)COC(=O)c1ccc2c(c1)NC(=O)C1CCCN21 (stereo unspecified)	none (no result: CCR6 antagonist, CXCR6 block, EBI2 block)
CCOC(=O)c1sc2nc(C)nc(NCc3ccc(F)cc3)c2c1C	EBI2 block 45 | EBI2 antag conf inactive | EBI2 ag inactive | bGal counter inactive
Cc1nnc(SCC(=O)N2CCC(c3noc4ccc(F)cc34)CC2)s1	none
Cc1ccc(CSCCNC(=O)/C=C/c2ccc(Cl)cc2)cc1	EBI2 block 53.1 | EBI2 antag conf inactive | EBI2 ag inactive | bGal counter inactive
Cc1ccc(O)c(C(=O)c2cnc3c(c2)c(C)nn3-c2ccccc2)c1	none
CCOC(=O)N1CCN(C(=O)COc2ccc(S(=O)(=O)NC(C)C)cc2)CC1	none
O=C(CSc1ccccc1)N1CCN(S(=O)(=O)c2ccccc2)CC1	none
CC(C)N1CCC(N2CCN(Cc3cc4c(cc3Cl)OCO4)CC2CCO)CC1 (stereo unspecified)	none
CCOC(=O)C(=O)c1csc(NC(=O)CCSc2ccc(C)cc2)n1	none
O=C(CSc1ccc2ccccc2n1)N1CCC(c2noc3ccc(F)cc23)CC1	EBI2 block 38 | EBI2 antag conf inactive | EBI2 ag inactive | bGal counter inactive
Cc1ccc2c(c1)N(CC(=O)NCC1CCCO1)C(=O)C(C(C)C)O2 (stereo unspecified)	none
Cc1c(-c2ccccc2)cnc2c(C)cccc12	none
Cc1c(Cl)cc(-n2cnnn2)cc1[N+](=O)[O-]	none
CCCCC(=O)NC(c1cccc([N+](=O)[O-])c1)c1c(OC(C)=O)ccc2ccccc12 (stereo unspecified)	EBI2 block 39.0 | EBI2 antag conf inactive | EBI2 ag inactive | bGal counter inactive
COc1ccccc1N1CCN(C(=O)c2cc(-c3ccccc3)on2)CC1	EBI2 block 63 | EBI2 antag conf 54 | EBI2 ag inactive | bGal counter inactive
COC1=CC(=O)OC(c2cccc(C#N)c2)C1 (stereo unspecified)	none (no result: CCR6 antagonist, APJ agonist, APJ antagonist, CXCR6 block)
COc1ccc(C2=NN(CC(=O)Nc3cc(C)ccc3C)C(=O)CC2)cc1	none
O=[N+]([O-])c1cc(-c2cnc3ccccc3n2)ccc1Oc1ccc(Br)cc1	EBI2 block 46.2 | EBI2 antag conf inactive | EBI2 ag inactive | bGal counter inactive
COc1ccc(S(=O)(=O)N2CCCCC2)cc1NC(=O)Cc1cccc(C(F)(F)F)c1	none
O=C(COc1ccccc1)Nc1ccc(S(=O)(=O)N2CCCCCC2)cc1	none
CN(Cc1ccccc1)C(=O)COC(=O)c1cc(=O)c2ccccc2o1	none
Cc1ccc(OCCC(=O)N(CCC(C)C)c2c(N)n(Cc3ccccc3)c(=O)[nH]c2=O)cc1	none
Cc1cccc(OCC(=O)Nc2ccccc2N2CCCCC2)c1	EBI2 block 52.5 | EBI2 antag conf inactive | EBI2 ag inactive | bGal counter inactive
CC(C)(C)[C@H]1COC(=O)CCCC/C=C\C[C@H](CC(=O)N(CCO)Cc2ccccc2)C(=O)N1	none
O=C(CSc1ccc(F)cc1)N1CCC(c2nc3ccccc3s2)CC1	EBI2 block 46 | EBI2 antag conf inactive | EBI2 ag inactive | bGal counter inactive
Cc1cc(C(=O)NCC(=O)OCC(=O)N(C2CCCCC2)C2CCCCC2)ccc1[N+](=O)[O-]	EBI2 block 81.5 | EBI2 antag conf inactive | EBI2 ag inactive | bGal counter inactive
COc1ccc(CNC(=O)N2CCN(S(=O)(=O)c3ccc(C)cc3C)CC2)cc1	EBI2 block 63 | EBI2 antag conf inactive | EBI2 ag inactive | bGal counter inactive
CSc1ccc(CN(C)C(=O)c2cc3ccccc3o2)cc1	EBI2 block 50.0 | EBI2 antag conf inactive | EBI2 ag inactive | bGal counter inactive
CC(C)CC(NC(=O)C1CCCN1C(=O)OC(C)(C)C)C(=O)NCC(N)=O (stereo unspecified)	none (no result: APJ agonist, APJ antagonist)
Cc1ccc(S(=O)(=O)N2CCCN(C(=O)c3ccc(-n4nccc4C)cc3)CC2)cc1	EBI2 block 46.8 | EBI2 antag conf inactive | EBI2 ag inactive | bGal counter inactive
CCOC(=O)c1cnc2cc(Cl)c(OC)cc2c1NCC1CCCO1 (stereo unspecified)	EBI2 block 41.4 | EBI2 antag conf inactive | EBI2 ag inactive | bGal counter inactive
Cc1ccc(C)c(S(=O)(=O)N2CCN(C(=O)CCCc3c[nH]c4ccccc34)CC2)c1	EBI2 block 60 | EBI2 antag conf inactive | EBI2 ag inactive | bGal counter inactive
COc1ccc(S(=O)(=O)N2CCN(C(=O)C3CC(=O)N(c4ccccc4F)C3)CC2)cc1OC (stereo unspecified)	none (no result: APJ agonist, APJ antagonist)
CCOc1ccc(N=CNc2ccc(OCC)cc2)cc1	EBI2 block 56.0 | EBI2 antag conf inactive | EBI2 ag inactive | bGal counter inactive
CS(=O)(=O)N1CCN(c2ccccc2NC(=O)CSc2ccc(Cl)cc2)CC1	none
COc1ccc([C@H]2CC(=O)C=C(c3ccc(OC)nc3)C2)cc1	none
COc1ccccc1N1CCN(C(=O)c2oc3ccc(Br)cc3c2C)CC1	EBI2 block 75 | EBI2 antag conf inactive | EBI2 ag inactive | bGal counter inactive
Cc1ncc(N=Nc2ccccc2Cl)c(-c2ccccc2)n1	none
CCc1ccc(OCC(=O)NNC(=O)CSc2ncnc3sc(C)c(C)c23)cc1	EBI2 block 69.9 | EBI2 antag conf inactive | EBI2 ag inactive | bGal counter inactive
CCn1c(-c2ccccc2Cl)nn(CC(=O)NCCc2ccccc2)c1=S	EBI2 block 57 | EBI2 antag conf inactive | EBI2 ag inactive | bGal counter inactive
Cc1cc(N2CCN(c3nc(-c4ccccc4)cs3)CC2)c2ccccc2n1	EBI2 block 55 | EBI2 antag conf inactive | EBI2 ag inactive | bGal counter inactive
COc1ccc([C@H]2CC(=O)C=C(c3ccc(C)c(F)c3)C2)cc1	EBI2 block 53 | EBI2 antag conf inactive | EBI2 ag inactive | bGal counter inactive
CC(=O)c1cccc(NC(=O)N2CCCC2C(=O)NC2CCCCC2)c1 (stereo unspecified)	none
Cc1cccc(Oc2nc3ccccn3c(=O)c2/C=C(\C#N)C(=O)NC2CCS(=O)(=O)C2)c1 (stereo unspecified)	EBI2 block 45.0 | EBI2 antag conf 53.3 | EBI2 ag inactive | bGal counter inactive
Cc1cccc(N2CCN(C(=O)/C=C/c3cccs3)CC2)c1C	EBI2 block 85 | EBI2 antag conf 58 | EBI2 ag inactive | bGal counter inactive
COc1ccc(C=NNc2ccc([N+](=O)[O-])cc2S(=O)(=O)Nc2ccccc2C(=O)O)cc1OC	none
Cc1cc(C(=O)COC(=O)C2CCN(C(=O)c3ccc(Cl)cc3)CC2)c(C)n1CC1CCCO1 (stereo unspecified)	EBI2 block 73 | EBI2 antag conf 51 | EBI2 ag inactive | bGal counter inactive

Screening data as filed in PubChem.
